A short description of one data set: Solubility. In kind it is physicochemical. The conditions noted are these: co-assemblies with Hdm2-ABD.
The test system of data set [1] is Arf-null NIH 3T3 mouse fibroblasts. As to the kind of experiment: BrdU incorporation / cell cycle arrest assay after nuclear micro-injection. In kind it is cell-based. The conditions noted are these: peptide 2–4 mg/ml, BrdU 10 μM, 8 hours, 3 independent experiments.
The nature of data set [2]: Sedimentation velocity AUC of the isolated polypeptide. In kind it is physicochemical. The procedure, abridged:
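Sedimentation velocity was run at 50,000 rpm and 20 °C, with Rayleigh interference scans every 1 min. Samples were dialysed into 10 mM sodium phosphate pH 6.0 with 10 mM NaCl (150 mM for high ionic strength), and the dialysate was the reference. Analysis used c(s) with maximum-entropy regularisation (p = 0.7, n = 100), with s from main-peak integration and weight-average f/f0. c(M) came from c(s). c(s, f/f0) used an f/f0 grid of 1.2–2.2 and s of 0.1–5 S.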

A short description of a further data set: Structure in isolation. It counts as physicochemical. Conditions: for structure in isolation: absence of oppositely charged partner. The procedure, abridged:
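Uniformly 13C/15N-labelled Hdm2-ABD (2 mM) was studied in 10 mM sodium phosphate, 10 mM NaCl, 0.01% azide, 6% D2O, pH 6.0, 25 °C. Backbone assignments came from HSQC, CT-HNCA, CT-HN(CO)CA, HNCACB and CBCA(CO)NH spectra, and side chains from C(CO)NH- and H(CCO)NH-TOCSY. 1H was referenced to external TSP, with 13C/15N referenced indirectly.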

For data set [3], the system named is 15N-Hdm2-ABD. As to the kind of experiment: 2D 1H-15N HSQC NMR of 15N-Hdm2-ABD with Arf peptide. In kind it is binding, human. In outline: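 15N-Hdm2-ABD was expressed in E. coli in MOPS minimal medium with 15NH4Cl and purified. […] Combined shift perturbation: Δδ1H/15N = [(Δδ1HN)² + 0.0289·(Δδ15NH)²]^1/2, each difference taken as bound minus free.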
In data set [4] the test system is Hdm2-ABD lacking the H1 and/or H2 segments. Put plainly: CD co-assembly of A1-mini with Hdm2-ABD lacking H1 and/or H2 segments. It counts as binding, human. Conditions: deletion of the H1 and/or H2 segments (Suppl. Fig. 1).
Data set [5] has as its system Mdm2. Put plainly: Nucleolar co-localization with endogenous Mdm2 after nuclear micro-injection. In kind it is cell-based, mouse. The conditions noted are these: for cells with co-localization with Mdm2 in nucleoli: 0.5 mg/mL TR-A1-mini injected into nuclei, 4 hour recovery, anti-mdm2 2A10.
For data set [6] the following is noted: cited from earlier work.
The conditions of data set [7]: cited from earlier work. The source holds these as a separate data set.
The nature of data set [8]: Pulsed magnetic field gradient/diffusion NMR of free Hdm2-ABD. The conditions noted are these: 1 mM 15N-Hdm2-ABD, 10 mM sodium phosphate, 10 mM NaCl, pH 6; dioxane standard. It counts as physicochemical. The procedure, abridged: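 Diffusion was recorded at 600 MHz on 1 mM 15N-Hdm2-ABD in 10 mM sodium phosphate, 10 mM NaCl, pH 6. A 15N-filtered BPP-MAXY-D sequence gave 1D spectra across gradient strengths of 1–60 G cm−1. Dioxane served as internal standard to normalise for solution conditions. Equivalent unfolded chain length was estimated from Rh = (2.21 ± 1.07)N^(0.57 ± 0.02).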

Data set [9] relates to nucleoli of Arf-null NIH 3T3 mouse fibroblasts. As to the kind of experiment: Nucleolar localization after nuclear micro-injection. The conditions noted are these: 0.5 mg/mL TR-A1-mini injected into nuclei; 33/42 cells; 4 hour recovery. In kind it is cell-based.
Data set [10] has as its system Mdm2. Conditions: cited from earlier work.
Data set [11] has as its system 15N-Hdm2-ABD. The conditions noted are these: 3 equivalents; cited from earlier work.
A further data set deals with Hdm2-ABD (Homo sapiens, UniProt Q00987). Conditions: cited from earlier work.
In the next data set the test system is mouse fibroblasts. The conditions noted are these: cited from earlier work.
For data set [12], the system named is 15-residue peptide containing the H1 segment of Hdm2. The conditions noted are these: cited from earlier work.
Data set [13] has as its target Arf-binding domain of Hdm2 (Hdm2-ABD), residues 210-304 (human, UniProt Q00987 210-304). Put plainly: circular dichroism.
Where [14] appears, read: 0.5 mM, 20 °C, 10 mM sodium phosphate pH 6.0, 10 mM NaCl, c(s) model.

“Also recorded” adds a separate entry of the source. Like-named read-outs stand apart in the source and are kept apart here.

What is called Kd is a measure of binding affinity in units of concentration. A high value points to lower affinity.

Chain of Hdm2-ABD (Q00987 210-304): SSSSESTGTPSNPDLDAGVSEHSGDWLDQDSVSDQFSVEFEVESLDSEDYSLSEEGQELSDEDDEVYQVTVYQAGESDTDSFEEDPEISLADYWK
Chain of Arf-binding domain of Hdm2 (Hdm2-ABD), residues 210-304 (Q00987 210-304): as above

Take `CC(C)C[C@H](NC(=O)[C@H](Cc1ccccc1)NC(=O)[C@H](CCCNC(=N)N)NC(=O)[C@H](CCCNC(=N)N)NC(=O)CN)C(=O)N[C@H](C(=O)N[C@H](C(=O)N[C@H](C(=O)N[C@@H](CCCNC(=N)N)C(=O)O)C(C)C)[C@@H](C)O)C(C)C` [A1-mini]: the “solubility of peptide/Hdm2-ABD co-assemblies” value in “Solubility” was greater than 1000 µM. The “inhibition of BrdU incorporation / cell cycle arrest” value in data set [1] was “did not cause cell cycle arrest; also recorded: No significant differences in the percentage of cells undergoing DNA replication”. Also, the “sedimentation state, isolated” value in data set [2] (AUC, data not shown) is “sedimented as a monomer”. In “Structure in isolation”, the structure in isolation entry is on record as “intrinsically unstructured”. The “Δδ13Cα, 1H-1H NOE and heteronuclear NOE differences of 15N-Hdm2-ABD” value with 15N-Hdm2-ABD [3] (absence vs presence of A1-mini, data not shown) is given as “significant differences in these parameters were not detected”. Further, in the data set on 15N-Hdm2-ABD [3] (in presence of four-fold molar excess A1-mini (Suppl. Fig. 5B)), the “1H-15N HSQC resonance intensities of 15N-Hdm2-ABD” value was “significant reduction in the intensity; also recorded: reduced significantly”. The “co-assembly with Hdm2-ABD deletion variants” value in data set [4] is listed as “complete abrogation of co-assembly”. For the same molecule, the “cells with co-localization with Mdm2 in nucleoli” value in the data set with Mdm2 [5] is 7%.
On to (AEAEAKAK)2, for which the self-assembly entry in [6] is listed as “self-assembled into β-strand-rich structures with fibrilar characteristics”.
As to “Hdm2-ABD: Hdm2 domain spanning residues 210-304 (Arf-binding domain)”, in data set [7], the structure in isolation result was “intrinsically unstructured in isolation”. In addition, in data set [2] (setting [14]), the “frictional ratio (f/f0), isolated” value was found to be 2.18 and the “sedimentation coefficient (s), isolated” value is given as 1.0 S. In addition, in [2] (0.5 mM, 20 °C, pH 6.0, 10 mM NaCl), the “molecular mass by AUC, isolated” value is listed as ~ 10,900 Da. In “Structure in isolation”, the structure in isolation entry was “intrinsically unstructured”. For the same molecule, in “Structure in isolation” (free Hdm2-ABD, pH 6.0, 25 °C (Suppl. Fig. 7B)), the “secondary 13Cα chemical shift values (Δδ13Cα)” value was “close to zero”. Moreover, the “radius of hydration (Rh), free” value in [8] is given as 25.7 Å.
In the case of N-CGGGGGRRFLVTVR-C [TR-A1-mini], in data set [1], the “inhibition of BrdU incorporation / cell cycle arrest” value is on record as “did not inhibit the incorporation of bromo-deoxyuridine (BrdU) into DNA”. In [9], the “injected cells with nucleolar localization” value was found to be 79%. For the same molecule, the “cells with co-localization with Mdm2 in nucleoli” value with Mdm2 [5] turned out to be 7%. In addition, the “cells with nucleoplasmic Mdm2 and nucleolar TR-A1-mini localization” value in the data set with Mdm2 [5] (Fig. 5, nuclear injection) worked out at 93%.
Take “mArf-N37: 37-residue intrinsically unstructured N-terminal fragment of p19^Arf (MGRRFLVTVRIQRAGRPLQERVFLVKFVRSRRPRTAS; UniProt Q64364 1-37, looked up, fragment)”: the “binding to Mdm2” value in the data set on Mdm2 [10] is reported as “bound to Mdm2”. Moreover, in the data set on Mdm2 [10] (in cells), the “co-assembly with Mdm2 in nucleoli” value is “co-assembled specifically with Mdm2 in nucleoli”. In data set [7], the structure in isolation result is “intrinsically unstructured in isolation”. For the same molecule, the “effect on 15N-Hdm2-ABD resonances” value in the data set on 15N-Hdm2-ABD [11] is recorded as “broaden beyond detection”. Also, the “Hdm2-ABD concentration at which complete conversion to β-strand occurs” value in the data set with Hdm2-ABD (1 molar equivalent of peptide) is no less than 10 µM. Moreover, in the data set on mouse fibroblasts, the cell cycle arrest entry was “exhibited cell cycle arrest activity in vivo”. Further, the “p53-dependent cell cycle arrest” value with mouse fibroblasts (mouse fibroblasts) was “caused p53-dependent cell cycle arrest in mouse fibroblasts”.
For the molecule “residues 1-15 of p14^Arf: peptide corresponding to residues 1-15 of p14^Arf (MVRRFLVTLRIRRAC; UniProt Q8N726 1-15, looked up, fragment)”, the “irreversible assembly into bi-molecular oligomers with Hdm2-ABD” value with Hdm2-ABD is recorded as “irreversibly assembled into bi-molecular oligomers”. Further, the “assembly with 15-residue H1 peptide of Hdm2” value in data set [12] is “irreversibly assembled into bi-molecular oligomers”.
For the molecule “residues 1-15 of p19^Arf: peptide from the N-terminus of p19^Arf spanning residues 1-15 (MGRRFLVTVRIQRAG; UniProt Q64364 1-15, looked up, fragment)”, the “binding to Hdm2-ABD” value in the data set with Hdm2-ABD was “bound to Hdm2-ABD”.

B1: A1-mini, peptide of residues 2-10 of mouse Arf (p19Arf) (peptide)
peptide: GRRFLVTVR
Turning to B1, the Kd in data set [13] was roughly 200 µM.

Source of the values: PMC2612038 (Journal of molecular biology, 2008).
